ChEMBL document CHEMBL1152902, “Synthesis, antifungal activities and 3D-QSAR study of N-(5-substituted-1,3,4-thiadiazol-2-yl)cyclopropanecarboxamides” (2009)

Experiments:
Format in all cases: functional
Botrytis cinerea = assay: Antifungal activity against Botrytis cinerea at 500 ug/ml relative to control
Outline: (§1)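 Pot culture test run as in the cited reference, with series compounds screened against five fungi: S. sclerotiorum (Lib.) de Bary, R. solani, F. oxysporum, C. cassiicola and B. cinerea. Culture plates were held at (24 ±1) °C. Commercial fungicides (dimehachlon, jinggangmycin, thiophanate methyl, chlorothalonil, pyrimethanil) served as controls under the same conditions.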

Fusarium oxysporum = assay: Antifungal activity against Fusarium oxysporum at 500 ug/ml relative to control; outline: as §1
Rhizoctonia solani = assay: Antifungal activity against Rhizoctonia solani at 500 ug/ml relative to control; outline: as §1
Sclerotinia sclerotiorum = assay: Antifungal activity against Sclerotinia sclerotiorum (Lib.) de Bary at 500 ug/ml relative to control; outline: as §1
Corynespora cassiicola = assay: Antifungal activity against Corynespora cassiicola at 500 ug/ml relative to control; outline: as §1

SMILES: CC(C)c1nnc(NC(=O)C2CC2)s1
- inhibition at 500 µg/mL (Botrytis cinerea): 42%
- inhibition at 500 µg/mL (Fusarium oxysporum): 20%
- inhibition at 500 µg/mL (Rhizoctonia solani): 11%
- inhibition at 500 µg/mL (Sclerotinia sclerotiorum): 47.7%
- inhibition at 500 µg/mL (Corynespora cassiicola): 29.3%

SMILES: O=C(Nc1nnc(C2CC2)s1)C1CC1
- inhibition at 500 µg/mL (Botrytis cinerea): 66.6%
- inhibition at 500 µg/mL (Fusarium oxysporum): 37%
- inhibition at 500 µg/mL (Rhizoctonia solani): 21%
- inhibition at 500 µg/mL (Sclerotinia sclerotiorum): 26.7%
- inhibition at 500 µg/mL (Corynespora cassiicola): 13.3%

SMILES: O=C(Nc1nnc(-c2ccc([N+](=O)[O-])cc2)s1)C1CC1
- inhibition at 500 µg/mL (Botrytis cinerea): 30.3%
- inhibition at 500 µg/mL (Fusarium oxysporum): 13%
- inhibition at 500 µg/mL (Rhizoctonia solani): 16%
- inhibition at 500 µg/mL (Sclerotinia sclerotiorum): 43.1%
- inhibition at 500 µg/mL (Corynespora cassiicola): 18.6%

SMILES: COc1ccc(-c2nnc(NC(=O)C3CC3)s2)cc1
- inhibition at 500 µg/mL (Botrytis cinerea): 79.4%
- inhibition at 500 µg/mL (Fusarium oxysporum): 12%
- inhibition at 500 µg/mL (Rhizoctonia solani): -9%
- inhibition at 500 µg/mL (Sclerotinia sclerotiorum): 33%
- inhibition at 500 µg/mL (Corynespora cassiicola): 33.3%

SMILES: O=C(Nc1nncs1)C1CC1
- inhibition at 500 µg/mL (Botrytis cinerea): 83.7%
- inhibition at 500 µg/mL (Fusarium oxysporum): 17%
- inhibition at 500 µg/mL (Rhizoctonia solani): 37%
- inhibition at 500 µg/mL (Sclerotinia sclerotiorum): 24%
- inhibition at 500 µg/mL (Corynespora cassiicola): 22.5%

SMILES: Cc1nnc(NC(=O)C2CC2)s1
- inhibition at 500 µg/mL (Botrytis cinerea): 67.5%
- inhibition at 500 µg/mL (Fusarium oxysporum): 84%
- inhibition at 500 µg/mL (Rhizoctonia solani): 5%
- inhibition at 500 µg/mL (Sclerotinia sclerotiorum): 23%
- inhibition at 500 µg/mL (Corynespora cassiicola): 52.4%

SMILES: CCCc1nnc(NC(=O)C2CC2)s1
- inhibition at 500 µg/mL (Botrytis cinerea): 57.9%
- inhibition at 500 µg/mL (Fusarium oxysporum): 1%
- inhibition at 500 µg/mL (Rhizoctonia solani): 35%
- inhibition at 500 µg/mL (Sclerotinia sclerotiorum): 40%
- inhibition at 500 µg/mL (Corynespora cassiicola): 46.6%

SMILES: O=C(Nc1nnc(-c2ccc(Cl)cc2)s1)C1CC1
- inhibition at 500 µg/mL (Botrytis cinerea): 13.5%
- inhibition at 500 µg/mL (Fusarium oxysporum): 28%
- inhibition at 500 µg/mL (Rhizoctonia solani): 62%
- inhibition at 500 µg/mL (Sclerotinia sclerotiorum): 23.9%
- inhibition at 500 µg/mL (Corynespora cassiicola): 19.7%

SMILES: Cc1cccc(-c2nnc(NC(=O)C3CC3)s2)c1
- inhibition at 500 µg/mL (Botrytis cinerea): 90.7%
- inhibition at 500 µg/mL (Fusarium oxysporum): 11%
- inhibition at 500 µg/mL (Rhizoctonia solani): 39%
- inhibition at 500 µg/mL (Sclerotinia sclerotiorum): 20%
- inhibition at 500 µg/mL (Corynespora cassiicola): 8.38%

SMILES: CCc1nnc(NC(=O)C2CC2)s1
- inhibition at 500 µg/mL (Botrytis cinerea): 32.1%
- inhibition at 500 µg/mL (Fusarium oxysporum): 10%
- inhibition at 500 µg/mL (Rhizoctonia solani): 23%
- inhibition at 500 µg/mL (Sclerotinia sclerotiorum): 51.7%
- inhibition at 500 µg/mL (Corynespora cassiicola): 49.7%

SMILES: O=C(Nc1nnc(-c2ccccc2F)s1)C1CC1
- inhibition at 500 µg/mL (Botrytis cinerea): 67.5%
- inhibition at 500 µg/mL (Fusarium oxysporum): 84%
- inhibition at 500 µg/mL (Rhizoctonia solani): 5%
- inhibition at 500 µg/mL (Sclerotinia sclerotiorum): 23%
- inhibition at 500 µg/mL (Corynespora cassiicola): 68.3%

SMILES: O=C(Nc1nnc(-c2ccccc2)s1)C1CC1
- inhibition at 500 µg/mL (Botrytis cinerea): 80.5%
- inhibition at 500 µg/mL (Fusarium oxysporum): 16%
- inhibition at 500 µg/mL (Rhizoctonia solani): 9%
- inhibition at 500 µg/mL (Sclerotinia sclerotiorum): 24%
- inhibition at 500 µg/mL (Corynespora cassiicola): 17.4%

SMILES: CCCCc1nnc(NC(=O)C2CC2)s1
- inhibition at 500 µg/mL (Botrytis cinerea): 26%
- inhibition at 500 µg/mL (Fusarium oxysporum): 2%
- inhibition at 500 µg/mL (Rhizoctonia solani): 44%
- inhibition at 500 µg/mL (Sclerotinia sclerotiorum): 10.3%
- inhibition at 500 µg/mL (Corynespora cassiicola): 21.9%

SMILES: Cc1ccccc1-c1nnc(NC(=O)C2CC2)s1
- inhibition at 500 µg/mL (Botrytis cinerea): 75.1%
- inhibition at 500 µg/mL (Fusarium oxysporum): 21%
- inhibition at 500 µg/mL (Rhizoctonia solani): 36%
- inhibition at 500 µg/mL (Sclerotinia sclerotiorum): 37.5%
- inhibition at 500 µg/mL (Corynespora cassiicola): 50.8%

SMILES: O=C(Nc1nnc(-c2ccccc2Cl)s1)C1CC1
- inhibition at 500 µg/mL (Botrytis cinerea): 35.1%
- inhibition at 500 µg/mL (Fusarium oxysporum): 91%
- inhibition at 500 µg/mL (Rhizoctonia solani): 44%
- inhibition at 500 µg/mL (Sclerotinia sclerotiorum): 25.5%
- inhibition at 500 µg/mL (Corynespora cassiicola): 21.4%

SMILES: N#Cc1c(Cl)c(Cl)c(Cl)c(C#N)c1Cl [CHLOROTHALONIL]
- inhibition at 500 µg/mL (Corynespora cassiicola): 86.4%

SMILES: O=C1CCC(=O)N1c1cc(Cl)cc(Cl)c1 [DIMETHACHLON]
- inhibition at 500 µg/mL (Sclerotinia sclerotiorum): 96.7%

SMILES: Cc1cc(C)nc(Nc2ccccc2)n1 [PYRIMETHANIL]
- inhibition at 500 µg/mL (Botrytis cinerea): 99.2%

SMILES: COC(=O)NC(=S)Nc1ccccc1NC(=S)NC(=O)OC [THIOPHANATE METHYL]
- inhibition at 500 µg/mL (Fusarium oxysporum): 97%
